System: MS2 coat protein
Experiment: apparent Kd, MS2 coat protein; higher = weaker binding; RNA-MaP array; FMN 200 µM where present
Outline: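 Stalled E. coli RNA polymerase transcribed the designs on Illumina sequencing-chip clusters. SNAP-549-labelled MS2 coat protein was titrated from 0.7 or 1.5 nM, doubling to 3 µM, without and then with constant ligand, in 100 mM Tris-HCl pH 7.5, 80 mM KCl, 4 mM MgCl2, BSA, DTT, yeast tRNA and Tween-20. Per-cluster binding curves were fitted to green signal normalised to red-channel RNA signal and control-cluster median Fmax. The apparent Kd is the median of the filtered fits.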

[1] = designed as: OFF switch for flavin mononucleotide, no ligand
[2] = ligand present: flavin mononucleotide, designed as: OFF switch for flavin mononucleotide
[3] = designed as: ON switch for flavin mononucleotide, no ligand
[4] = ligand present: flavin mononucleotide, designed as: ON switch for flavin mononucleotide

| Sequence | apparent Kd [1] | apparent Kd [2] | apparent Kd [3] | apparent Kd [4] |
| --- | --- | --- | --- | --- |
| AAAAAGGUAGGAUAUACGAAAAAAAAGGGUAAAAUAAAUAAACAUGAGGAUCACCCAUGUAGAAGGACCAAAAA | 25.3 nM | 64.4 nM |  |  |
| UAUAUGUCAGGAUAUCGAUUGGAACGGAAUUCGGUUCUGGUUGAGAAGGGACAUGAGGAUCACCCAUGUUUUUC | 36.2 nM | 222 nM |  |  |
| ACAAAACAUGAGGAUCACCCAUGUGAGGAUAUGCGAAACAAACAAACAAACAAACAAAGCAGAAGGCACAACAA | 22.7 nM | 37.1 nM |  |  |
| GGAUAGGACAGAGGAUAUACGUGCUAGAGAUACUAGGAAAAUUUCCUCACAUGAGGAUCACCCAUGUAGAAGGCUGUCCUAUCG | 305 nM | 51.7 nM |  |  |
| GGAUUACAUGAGGAUCACCCAUGUGAGGAUAUCGAUGUCCAGUAGGGCGUGCGGGACUCGAGAAGGCACUUGGA | 47.5 nM | 177 nM |  |  |
| UCUACAUAAAUUCAUCAAUACAGAAAGGAUAUGAGAUACAUGAGGAUCACCCAUGUGCAUGUGAAUUAGAAGGUUCAAUUAACU | 14.4 nM | 11.1 nM |  |  |
| GCGGAGUGAGGAUAUAGAACUUAAGGUACCAAUAAGGUACCCUAGAAGGCACAUGAGGAUCACCCAUGUACCGC | 24.3 nM | 24.4 nM |  |  |
| CCUCAGUCAGGAUAUAUCGCACCCAUGAAGUACAUAGGUUCAUAGAAGGGACAUGAGGAUCACCCAUGUCUAGA | 22 nM | 57 nM |  |  |
| UAUUAAAACGAGAAGGGAGUACAUGAGGAUCACCCAUGUGCCUCAUAAUACUCAGGAUAUCGUGAUUGGGUCACCAGCUGGGUG | 509 nM | 29.3 nM |  |  |
| CUUGUACUCGGAGGAUAUCGAUAUCAAACAUGAGGAUCACCCAUGUUGAGGAUCACACAUGUAAAUGAGAAGGCUGACGUUGCU |  |  | 22.9 nM | 26.3 nM |
| GAGUGACAUGAGGAUCACCCAUGUGAGGAUAUCGGACGGACCAAAUUAACAAUAAUUGCGAGAAGGCACAUCGG | 60.2 nM | 92.3 nM |  |  |
| CGCUACUACCAGAAGGACAUGAGGAUCACCCAUGUAGGAUAUGGGUUACAAGUACCAGUGUAAAGAAACUACGCUACGUAUGCG |  |  | 36.6 nM | 7.84 nM |
| CUAUAUAAUACCUCAUGUACAUGAGGAUCACCCAUGUUAACUUAGGAUAUAUUUAUAUUAAUAGAGUAGAAGGAAGUACUAUUU | 22.1 nM | 17.4 nM |  |  |
| UAAAUUUUGUAAGGAUAUACACGAGAUUCAAGUGUAGAAGGUACUUACAUGAGGAUCACCCAUGUAUACAUGGAUAAUAGAUAU |  |  | 436 nM | 141 nM |
| GGAGCAUAUCAAUACAUGAGGAUCACCCAUGUCGAAUGAUAUGAGGAUAUGCAUCGGAAAACGAUGUAGAAGGCAUAGUGCUCC |  |  | 9.14 nM | 5.58 nM |
| UCAUGUCCUGAGGAUAUGUAGCGGAUAAACGCAACAGAAGGCAGGACAUGAGGAUCACCCAUGUGUGCCUUCUA | 96.6 nM | 14.2 nM |  |  |
| UAGAAGUCAGGAUAUCCAGCUCGUCACUUGCGUGAUGAGUUGGAGAAGGGACAUGAGGAUCACCCAUGUAAAGC | 53.7 nM | 46.5 nM |  |  |
| UUAUUUAUACAAGGAUAUCUAUUAUAUUCACAUCCUACAUGAGGAUCACCCAUGUUAUAUAUUUUAGAGAAGGUGUAUUGUCUG |  |  | 27.2 nM | 30.8 nM |
| AACCUAUUACAGAAGGCCAGCUACAUGAGGAUCACCCAUGUCGAGUCAUGGAGGAUAUGUAGUAAUUUACUCACAGAUGAGUGA |  |  | 22.9 nM | 5.07 nM |
| UGUCGGAGCAGAGGAUAUUACAUGAGGAUCACCCAUGUAAAUGGAAUAAGCUGGAAACAGCAAUGUAAGAAGGCUGCUCCGACA | 70.2 nM | 619 nM |  |  |
| AGUAACAGAGGAUAUACUAUUUUAUGUGUUUGUUGUUUUGAACAUGAGGAUCACCCAUGUAGAAGGCUGAAUAA | 23.9 nM | 24.9 nM |  |  |
| ACAUACAUUCGAGGAUAUCGGUGAUUAAUUUUACGAGAAGGCGAUAUAAGAUUUAAUAUUUUAGACAUGAGGAUCACCCAUGUA |  |  | 27.6 nM | 22.7 nM |
| UUAAUAAUACAAGGAUAUCUAUUGUUCUUUCGACAUACAUGAGGAUCACCCAUGUUAAUAUAUAUAGAGAAGGUGUAUUUUCAG |  |  | 28 nM | 24.5 nM |
